Beta cell apopt: blocks beta cell apoptosis; 0.8% of 300,000 active; AID 435005; INS-1E cytokine-induced death, ATP luminescence, 48 h; percent of positive-control rescue, neutral wells zero; protection from apoptosis, % (concentration not given with the values);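 active = Every replicate reaches about 75%, or at least half do and their mean reaches it too, limit read from the data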;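 also: 0% = cytokine-treated negative control wells and 100% = positive control rescue; higher means more ATP so stronger rescue from cytokine killing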
XBP1 UPR activ: activators of adaptive arm of unfolded protein response (XBP1). activation, % at 20 µM. AID 463104. CHO-XBP1 luciferase reporter, IRE1-XBP1 UPR activation, luminescence; percent of tunicamycin response, DMSO as zero. 0.33% of 330,000 active;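 active = versus positive control, 20 µM dose yields 30% or more activation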;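 also: 100% = tunicamycin at 10 µg/mL and 0% = DMSO only wells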
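Material: CHO-XBP1 cells stably carrying IRE1-XBP1-driven luciferase reporter / Amount: 1000 cells per well / Compound: 20 µM, 1% DMSO / Times: 6 h treatment, 37 °C / Detection: luciferase luminescence / Measure: % activation of reporter signal versus tunicamycin and DMSO controls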
Mdm2-MdmX inh: human Mdm2/MdmX binding inhibition | AID 485346 | 3% of 330,000 active | inhibition, % at 8 µM | O15151+Q00987 | SaOS-2 split-luciferase Mdm2/MdmX complementation, luminescence;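 active = inhibition of at least 50% at 8 µM in the primary screen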
Target sequence (O15151 whole entry, looked up): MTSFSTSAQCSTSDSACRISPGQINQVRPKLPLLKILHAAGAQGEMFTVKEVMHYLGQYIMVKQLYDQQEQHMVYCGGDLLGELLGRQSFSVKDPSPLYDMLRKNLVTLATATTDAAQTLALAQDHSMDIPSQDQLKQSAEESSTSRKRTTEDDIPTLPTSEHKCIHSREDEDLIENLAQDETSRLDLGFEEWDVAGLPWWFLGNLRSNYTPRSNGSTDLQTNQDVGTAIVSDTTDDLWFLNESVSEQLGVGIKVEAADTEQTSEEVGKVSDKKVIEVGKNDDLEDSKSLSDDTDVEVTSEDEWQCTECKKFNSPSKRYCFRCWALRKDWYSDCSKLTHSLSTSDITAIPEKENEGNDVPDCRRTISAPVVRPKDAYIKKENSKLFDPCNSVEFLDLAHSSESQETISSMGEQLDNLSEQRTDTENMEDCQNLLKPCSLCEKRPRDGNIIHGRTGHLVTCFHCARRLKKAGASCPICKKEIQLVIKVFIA
Target sequence (Q00987 whole entry, looked up): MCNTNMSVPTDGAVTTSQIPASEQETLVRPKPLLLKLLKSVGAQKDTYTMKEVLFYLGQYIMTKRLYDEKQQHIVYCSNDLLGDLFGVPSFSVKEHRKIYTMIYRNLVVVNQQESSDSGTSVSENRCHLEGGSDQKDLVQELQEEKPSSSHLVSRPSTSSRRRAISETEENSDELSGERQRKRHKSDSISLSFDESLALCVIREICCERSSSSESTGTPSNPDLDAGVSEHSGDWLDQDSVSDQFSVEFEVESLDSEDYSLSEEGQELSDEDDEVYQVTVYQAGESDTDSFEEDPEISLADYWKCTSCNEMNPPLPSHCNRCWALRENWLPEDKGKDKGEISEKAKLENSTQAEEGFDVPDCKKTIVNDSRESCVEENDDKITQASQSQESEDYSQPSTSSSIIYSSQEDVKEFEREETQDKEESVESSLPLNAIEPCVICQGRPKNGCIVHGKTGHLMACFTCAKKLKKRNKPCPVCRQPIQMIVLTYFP
UPR CHOP act: apoptotic UPR (CHOP) activation. CHO-CHOP luciferase reporter, luminescence; percent of tunicamycin response over DMSO baseline. activation, % at 10 µM. 0.34% of 330,000 active. AID 449763;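 active = at 10 µM dose, activation of 40% or more, normalized to positive control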;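 also: 100% = tunicamycin at 10 µg/mL and 0% = DMSO alone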
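Assay system: CHO-CHOP cells, stable luciferase reporter of PERK-eIF2a-CHOP signalling / Buffer or medium: F12 plus 10% serum / Compound dosing: one dose, 10 µM in 0.5% DMSO / Times: 6 h compound treatment, 37 °C / Technique: luciferase luminescence / Read-out: % reporter activation, DMSO baseline versus tunicamycin full activation / Benchmarks: tunicamycin and DMSO controls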
CSC inhib: blocks cancer stem cells | inhibition, % at 7.5 µM | 1.1% of 300,000 active | cancer stem cell-like cells viability, luminescence; in the data active = inhibition above about 75%; tested in HMLE shEcad cells
T cruzi inh: blocks replication of Trypanosoma cruzi; inhibition, % (no concentration beside the values); 1.4% of 300,000 active; T. cruzi beta-gal in NIH3T3, luminescence, 90 h;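 active = mean inhibition across valid replicates above about 55%, limit read from the data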;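 also: signal also drops with host cell toxicity which is not excluded here; 0% = plate median of DMSO wells and 100% = zero luminescence signal; higher percent means less beta-gal luminescence so fewer parasites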
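Assay system: NIH/3T3 host cells with β-galactosidase reporter T. cruzi; input: 5,000 host fibroblasts per well; compound: single 50 nL compound addition per well in DMSO; timing: ≥90 h infection period, 3 h prior cell attachment; measured by: GalScreen β-gal luminescence, detergent lysis, 60 min; evaluation: percent inhibition of parasite-derived β-gal signal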
The depositor's hits bear a star. Rows were chosen to be rich in hits. Some 5% of all compounds tested hit in one or more screens of this group.

CCCCCCOC(=O)C(C#N)c1nc2ccccc2nc1N1CCN(C)CC1 (centres undefined) was read as Beta cell apopt 46.0, XBP1 UPR activ -0.7, Mdm2-MdmX inh 32.6, UPR CHOP act 1.3, CSC inhib 6.2 and T cruzi inh 67.7*.
CCCn1nc([N+](=O)[O-])c(C(C#N)c2nc3ccccc3o2)c(Cl)c1=O (centres undefined) was read as Beta cell apopt -0.2, XBP1 UPR activ -1.8, Mdm2-MdmX inh -16.6, UPR CHOP act -1.0, CSC inhib 79.2* and T cruzi inh -15.5.
Screening CCC(C(=O)OCC(=O)Nc1ccc(SC(F)F)cc1)c1ccccc1 (centres undefined) returned T cruzi inh 58.5*.
`COc1ccc(Cl)cc1NC(=O)CN(C)C1CCCCC1` gave Beta cell apopt 0.8, XBP1 UPR activ 1.8, Mdm2-MdmX inh 12.8, UPR CHOP act -0.7, CSC inhib 9.3 and T cruzi inh 16.0.
Screening CCCCCn1c(NC(=O)c2ccco2)c(S(=O)(=O)c2ccc(C)cc2)c2nc3ccccc3nc21 returned Beta cell apopt -2.5, XBP1 UPR activ -2.6, Mdm2-MdmX inh 17.0, UPR CHOP act 4.5, CSC inhib 70.8 and T cruzi inh 55.3*.
`O=[N+]([O-])c1cccc(/C=N/Nc2nc(NCc3ccccc3)nc(N3CCOCC3)n2)c1O` gave Beta cell apopt 11.6, XBP1 UPR activ 20.5, Mdm2-MdmX inh 21.7, UPR CHOP act 8.4, CSC inhib 41.8 and T cruzi inh 41.0.
`CCCC(O)(c1ccc(OC)cc1)C(CN1CCOCC1)c1ccc(Cl)cc1` (centres undefined) gave Beta cell apopt 5.0, XBP1 UPR activ -1.3, Mdm2-MdmX inh 19.1, UPR CHOP act -0.2, CSC inhib 14.2 and T cruzi inh -16.5.
`CCn1c(SCC(=O)NC2(C#N)CCCCC2)nc2ccccc2c1=O` gave Beta cell apopt -8.4, XBP1 UPR activ -3.6, Mdm2-MdmX inh 29.1, UPR CHOP act 2.1, CSC inhib -16.0 and T cruzi inh 10.6.
COc1ccc(OC)c(-n2nnnc2SCC(=O)Nc2ccc(C(=O)N3CCCCC3)cc2)c1 was read as Beta cell apopt -6.8, XBP1 UPR activ -5.0, Mdm2-MdmX inh -5.8, UPR CHOP act -1.5, CSC inhib 2.2 and T cruzi inh 4.9.
`O=S(=O)(c1ccc(Cl)cc1)N1CCN(Cc2ccncc2)CC1` gave Beta cell apopt -5.2, XBP1 UPR activ 2.8, Mdm2-MdmX inh 6.6, UPR CHOP act 1.5, CSC inhib 14.4 and T cruzi inh 2.6.
Oc1ccc(C[C@@H]2CNC(=S)N2CCCCC2CCCCC2)cc1 was read as Beta cell apopt -3.3, XBP1 UPR activ 1.3, Mdm2-MdmX inh -17.1, UPR CHOP act -0.2, CSC inhib 115.0* and T cruzi inh 33.1.
`O=C(N/N=C/c1cc(Br)ccc1O)Nc1ccccc1` gave Beta cell apopt -10.5, XBP1 UPR activ 4.2, Mdm2-MdmX inh 27.3, UPR CHOP act 6.4, CSC inhib -6.4 and T cruzi inh 6.9.
`COC(=O)c1c(NC(=O)c2ccc(C)c(S(=O)(=O)Nc3ccccc3C)c2)sc2c1CCCC2` gave Beta cell apopt -3.7, XBP1 UPR activ 1.0, Mdm2-MdmX inh 23.3, UPR CHOP act 1.6, CSC inhib 75.1* and T cruzi inh -41.3.
O=[N+]([O-])c1ccc(-n2cccc2/C=N/Nc2nc(N3CCCCC3)nc(N3CCCCC3)n2)cc1 was read as Beta cell apopt -5.8, XBP1 UPR activ 3.8, Mdm2-MdmX inh 22.4, UPR CHOP act 5.3, CSC inhib -10.3 and T cruzi inh 1.8.
Screening CCC(C)n1c(C)nc2c(c1=O)c1nc3ccccc3nc1n2CCC1=CCCCC1 (centres undefined) returned Beta cell apopt 10.5, XBP1 UPR activ 4.8, Mdm2-MdmX inh 6.6, UPR CHOP act 1.0, CSC inhib 18.4 and T cruzi inh 58.5*.
`COc1ccc(C2(c3ccc(OC)cc3)NC(=O)N(CC(=O)N(C)C3CCC(C)CC3)C2=O)cc1` (centres undefined) gave Beta cell apopt -2.5, XBP1 UPR activ -1.5, Mdm2-MdmX inh -8.2, UPR CHOP act 0.0 and CSC inhib -3.0.
`Clc1ccc(OCCn2ccnc2)c2ccccc12` gave Beta cell apopt -6.4, XBP1 UPR activ -1.1, Mdm2-MdmX inh 10.0, UPR CHOP act -1.3, CSC inhib 13.2 and T cruzi inh 69.7*.
For Cc1onc(COc2ccccc2O)c1Br the results were XBP1 UPR activ 1.0, Mdm2-MdmX inh 20.9, UPR CHOP act 0.0, CSC inhib -0.7 and T cruzi inh -4.0.
Screening O=C(NCC(c1cccnc1)N1CCN(c2ccc(F)cc2)CC1)OCc1ccccc1 (centres undefined) returned Beta cell apopt 1.4, XBP1 UPR activ 4.6, Mdm2-MdmX inh 6.3, UPR CHOP act -1.9, CSC inhib 3.9 and T cruzi inh 60.0*.
CC1CCCC(NC(=S)NC(=O)c2ccccc2Br)C1C (centres undefined) was read as XBP1 UPR activ -2.5, Mdm2-MdmX inh 12.1, UPR CHOP act -1.1, CSC inhib 0.7 and T cruzi inh 15.7.
For CN(C)S(=O)(=O)c1cc(NC(=O)c2cc(=O)c3ccccc3o2)ccc1Cl the results were Beta cell apopt 3.3, XBP1 UPR activ 2.6, Mdm2-MdmX inh -6.0, UPR CHOP act 3.7, CSC inhib 5.6 and T cruzi inh 2.4.
Screening CCc1ccc(OCCNC(=O)c2ccccc2SCc2ccc(F)cc2)cc1 returned Beta cell apopt 2.9, XBP1 UPR activ -1.0, Mdm2-MdmX inh 17.2, UPR CHOP act -0.9, CSC inhib 23.5 and T cruzi inh 56.7*.
For CCC1NC(=S)NC(C)=C1C(=O)c1ccccc1 (centres undefined) the results were Beta cell apopt 2.6, XBP1 UPR activ -3.3, Mdm2-MdmX inh 8.8, UPR CHOP act 0.2, CSC inhib 10.8 and T cruzi inh -15.6.
Screening COc1ccc(C(=O)NNc2ccccc2)cc1 returned Beta cell apopt 1.7, XBP1 UPR activ -1.0, Mdm2-MdmX inh -8.2, UPR CHOP act 0.9, CSC inhib 130.7* and T cruzi inh 36.5.
`Cc1c(C(=O)Nc2ccc(N3CCOCC3)cc2)oc2ccccc12` gave Beta cell apopt 3.5, XBP1 UPR activ 3.6, Mdm2-MdmX inh -22.2, UPR CHOP act 5.5, CSC inhib 3.9 and T cruzi inh -3.9.
Nc1cc2c(cc1Cl)N(Cc1ccccc1)C(=O)CO2 was read as Beta cell apopt -7.5, XBP1 UPR activ 6.2, Mdm2-MdmX inh 25.5 and UPR CHOP act 3.2.
Screening CCOC(=O)/C(C#N)=N/Nc1ccc(S(=O)(=O)Nc2cc(OC)nc(OC)n2)cc1 returned Beta cell apopt -2.5, XBP1 UPR activ 4.6, Mdm2-MdmX inh -14.1, UPR CHOP act -1.9, CSC inhib -7.7 and T cruzi inh 5.5.
